Columns and labels:
recombinant HSP90α = assay type: binding; settings: at 50 μM
PRMTs = assay: PRMT inhibition; assay type: biochemical; settings: Supporting Information Graph SI-1
KHMTs = assay: KHMT inhibition; assay type: biochemical; settings: Supporting Information Graph SI-1
MCF-7 cells = assay: In situ probe labeling with in-gel TAMRA fluorescence, MCF-7; assay type: cell-based, human; settings: 100 μM competitor, 10 μM probe 4, UV irradiation
How it was run: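 MCF-7 cells (RPMI 1640, 10% FCS) at 80–90% confluence were washed and put in serum-free medium. They got 10 μM probe for 1 h at 37 °C, with 100 μM competitor, then 1 h of 365 nm UV. Lysis in RIPA plus protease inhibitors. SDS-PAGE, fluorescence scan, SYPRO Ruby loading control.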

DNMT = DNMT inhibition; assay type: biochemical; settings: Supporting Information Graph SI-1
recombinant GRP94 = assay type: binding; settings: at 50 μM
[1] = test system: K-562, KG-1, MOLM-13, and WM-266–4 cells; assay: In situ probe labeling with in-gel TAMRA fluorescence, other cancer cell lines; assay type: cell-based, human; settings: K-562, KG-1, MOLM-13, WM-266–4 cells, 1 h treatment with 10 μM probe, triplicate
How it was run: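 Cell media: K-562 in RPMI 1640 with 10% FCS, KG-1 and MOLM-13 with 20% FCS, WM-266–4 in EMEM with 10% FCS. Cells were treated in serum-free medium, in triplicate, with 10 μM probe, control probe or 1% DMSO for 1 h at 37 °C. UV at 365 nm for 1 h, then RIPA lysis. Click with TAMRA-biotin-azide/CuSO4/TCEP/TBTA, SDS-PAGE, in-gel fluorescence, SYPRO Ruby loading control.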

binding to HSP90α (recombinant HSP90α)	binding to GRP94 (recombinant GRP94)	Compound	activity against PRMTs (PRMTs)	activity against KHMTs (KHMTs)	labeling of probe 4 after competition (MCF-7 cells)	activity against DNMT (DNMT)	labeling of band at 100 kDa / fluorescent labeling [1]
no significant binding	minor binding	COCn1cc(C(=O)NCC[C@H]2O[C@@H](n3cnc4c(N)ncnc43)[C@H](O)[C@@H]2O)c(N)nc1=O [Compound 1, 1-(Methoxymethyl)-N-((5′-deoxyadenosin-5′-yl)methyl)cytosine-5-carboxamide]	inactive	inactive	completely abolished	inactive	–
no significant binding	minor binding	Nc1nc(=O)n(COCc2ccccc2)cc1C(=O)NCC[C@H]1O[C@@H](n2cnc3c(N)ncnc32)[C@H](O)[C@@H]1O [Compound 2]	inactive	inactive	completely abolished	inactive	–
–	–	C#CCCCC(=O)Nc1ccc(C(=O)c2ccc(NC(=O)CCCCNC(=O)OC(C)(C)C)cc2)cc1 [Compound 5, N-(4-(4-(5-(Boc-amino)pentanamido)benzoyl)phenyl)hex-5-ynamide]	–	–	–	–	absence of fluorescent labeling

From article PMC7336334 (ACS chemical biology, 2020)
